# Measured values taken from ChEMBL document CHEMBL5034013, “Discovery of VNRX-7145 (VNRX-5236 Etzadroxil): An Orally Bioavailable β-Lactamase Inhibitor for Enterobacterales Expressing Ambler Class A, C, and D Enzymes” (J Med Chem, 2021).
# Tests used:
# Escherichia coli [1] = test: In vivo antibacterial activity against Escherichia coli expressing TEM-1/CTX-M-15 infected in C3H/HeJ mouse assessed as log10 reduction in CFU in bladder administration of compound:ceftibuten 1:1 ratio at 1 to 300 mg/kg, sc every 12 hrs for 3 days starting from 4 days post infection and measured at 7 days post infection (reference value: 5.8 log10CFU); conditions: dose 1-300 mg/kg; time 3 day
# Escherichia coli [2] = test: Antibacterial activity against Escherichia coli expressing AmpC/SHV-12/CTX-M-15/TEM-1 assessed as concentration required to restore ceftibuten activity incubated for 16 to 20 hrs in presence of 1 ug/ml ceftibuten by broth microdilution method; assay type: functional; conditions: time 16-20 hrs
# [3] = Apparent permeability across basolateral to apical side in human Caco-2 cells at 5 uM measured after 2 hrs by LC-MS/MS method; assay type: ADME, cell-based; conditions: caco-2, 2 h
# Escherichia coli [4] = test: Antibacterial activity against Escherichia coli expressing CTX-M-15/TEM-1 assessed as concentration required to restore ceftibuten activity incubated for 16 to 20 hrs in presence of 1 ug/ml ceftibuten by broth microdilution method; assay type: functional; conditions: time 16-20 hrs
# [5] = AUC in mouse at 1.2 mg/kg, sc; assay type: ADME, organism-based; parameters: dose 1.2 mg/kg; conditions: in vivo
# Escherichia coli [6] = test: Antibacterial activity against Escherichia coli expressing CTX-M-2 assessed as concentration required to restore ceftibuten activity incubated for 16 to 20 hrs in presence of 1 ug/ml ceftibuten by broth microdilution method; assay type: functional; conditions: time 16-20 hrs
# Escherichia coli [7] = test: Antibacterial activity against Escherichia coli 664507 expressing OXA-48 assessed as concentration required to restore ceftibuten activity incubated for 16 to 20 hrs in presence of 1 ug/ml ceftibuten by broth microdilution method; assay type: functional; conditions: time 16-20 hrs
# Method in brief: (§1)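 Tested against a 25-strain challenge panel of clinical E. coli and K. pneumoniae isolates carrying ESBL (n = 5), KPC (n = 11), class C (n = 4) or OXA-48 (n = 5) β-lactamases. Ceftibuten was held at 1 μg/mL while the BLI concentration varied. The read-out was the BLI concentration that rescued ceftibuten activity.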
# Escherichia coli [8] = test: Antibacterial activity against Escherichia coli 664520 expressing OXA-48 assessed as concentration required to restore ceftibuten activity incubated for 16 to 20 hrs in presence of 1 ug/ml ceftibuten by broth microdilution method; assay type: functional; conditions: time 16-20 hrs
# Method in brief: as §1
# Klebsiella pneumoniae [9] = test: Antibacterial activity against Klebsiella pneumonia 217917 expressing CMY-2/TEM-1 assessed as concentration required to restore ceftibuten activity incubated for 16 to 20 hrs in presence of 1 ug/ml ceftibuten by broth microdilution method; assay type: functional; conditions: time 16-20 hrs
# Method in brief: as §1
# Klebsiella pneumoniae [10] = test: Antibacterial activity against Klebsiella pneumoniae 196477 expressing AmpC/CMY-2/TEM-1/CTX-M-15 assessed as concentration required to restore ceftibuten activity incubated for 16 to 20 hrs in presence of 1 ug/ml ceftibuten by broth microdilution method; assay type: functional; conditions: time 16-20 hrs
# [11] = Inhibition of bacterial beta-lactamase KPC-2 using imipenem as substrate preincubated for 15 mins followed by substrate addition and measured after 10 mins by spectrophotometric analysis; parameters: species or system Bacteria
# Method in brief: (§2)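 IC50 is the mean of duplicate runs on separate days. A run was repeated automatically if it differed by more than 20% from the previous result.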
# Klebsiella pneumoniae [12] = test: Antibacterial activity against Klebsiella pneumoniae expressing SHV-12/TEM-1 assessed as concentration required to restore ceftibuten activity incubated for 16 to 20 hrs in presence of 1 ug/ml ceftibuten by broth microdilution method; assay type: functional; conditions: time 16-20 hrs
# Klebsiella pneumoniae [13] = test: Antibacterial activity against Klebsiella pneumoniae expressing OXA-48 assessed as concentration required to restore ceftibuten activity incubated for 16 to 20 hrs in presence of 1 ug/ml ceftibuten by broth microdilution method; assay type: functional; conditions: time 16-20 hrs
# Klebsiella pneumoniae [14] = test: Antibacterial activity against Klebsiella pneumonia DOV expressing OXA-48 assessed as concentration required to restore ceftibuten activity incubated for 16 to 20 hrs in presence of 1 ug/ml ceftibuten by broth microdilution method; assay type: functional; conditions: time 16-20 hrs
# Method in brief: as §1
# Klebsiella pneumoniae [15] = test: Antibacterial activity against Klebsiella pneumonia SI-C05 expressing OXA-48 assessed as concentration required to restore ceftibuten activity incubated for 16 to 20 hrs in presence of 1 ug/ml ceftibuten by broth microdilution method; assay type: functional; conditions: time 16-20 hrs
# Method in brief: as §1
# Escherichia coli [16] = test: Antibacterial activity against Escherichia coli 849121 expressing KPC assessed as concentration required to restore ceftibuten activity incubated for 16 to 20 hrs in presence of 1 ug/ml ceftibuten by broth microdilution method; assay type: functional; conditions: time 16-20 hrs
# Klebsiella pneumoniae [17] = test: Antibacterial activity against Klebsiella pneumoniae expressing SHV-12/TEM-1/KPC-2/AmpC assessed as concentration required to restore ceftibuten activity incubated for 16 to 20 hrs in presence of 1 ug/ml ceftibuten by broth microdilution method; assay type: functional; conditions: time 16-20 hrs
# Klebsiella pneumoniae [18] = test: Antibacterial activity against Klebsiella pneumoniae expressing KPC-3/TEM-1/AmpC assessed as concentration required to restore ceftibuten activity incubated for 16 to 20 hrs in presence of 1 ug/ml ceftibuten by broth microdilution method; assay type: functional; conditions: time 16-20 hrs
# Klebsiella pneumoniae [19] = test: Antibacterial activity against Klebsiella pneumoniae 845661 expressing KPC assessed as concentration required to restore ceftibuten activity incubated for 16 to 20 hrs in presence of 1 ug/ml ceftibuten by broth microdilution method; assay type: functional; conditions: time 16-20 hrs
# Escherichia coli [20] = test: Antibacterial activity against Escherichia coli SI-P026TC expressing CMY-2/TEM-1 assessed as concentration required to restore ceftibuten activity incubated for 16 to 20 hrs in presence of 1 ug/ml ceftibuten by broth microdilution method; assay type: functional; conditions: time 16-20 hrs
# Klebsiella pneumoniae [21] = test: Antibacterial activity against Klebsiella pneumoniae expressing TEM-1/SHV-12 assessed as concentration required to restore ceftibuten activity incubated for 16 to 20 hrs in presence of 1 ug/ml ceftibuten by broth microdilution method; assay type: functional; conditions: time 16-20 hrs
# Klebsiella pneumoniae [22] = test: Antibacterial activity against Klebsiella pneumoniae expressing SHV-1/TEM-1/KPC-2 assessed as concentration required to restore ceftibuten activity incubated for 16 to 20 hrs in presence of 1 ug/ml ceftibuten by broth microdilution method; assay type: functional; conditions: time 16-20 hrs
# Escherichia coli [23] = test: Antibacterial activity against Escherichia coli J53 expressing SHV-5/TEM-1/AmpC assessed as concentration required to restore ceftibuten activity incubated for 16 to 20 hrs in presence of 1 ug/ml ceftibuten by broth microdilution method; assay type: functional; conditions: time 16-20 hrs
# [24] = Apparent permeability across apical to basolateral side in human Caco-2 cells at 5 uM measured after 2 hrs by LC-MS/MS method; assay type: ADME, cell-based; conditions: caco-2, 2 h
# Escherichia coli [25] = test: Antibacterial activity against Escherichia coli 786978 expressing KPC assessed as concentration required to restore ceftibuten activity incubated for 16 to 20 hrs in presence of 1 ug/ml ceftibuten by broth microdilution method; assay type: functional; conditions: time 16-20 hrs
# [26] = Inhibition of bacterial beta-lactamase SHV-5 using cefotaxime as substrate preincubated for 15 mins followed by substrate addition and measured after 10 mins by spectrophotometric analysis; parameters: species or system Bacteria
# Method in brief: as §2
# [27] = AUC in mouse at 12 mg/kg, sc; assay type: ADME, organism-based; parameters: dose 12 mg/kg; conditions: in vivo
# Method in brief: (§3)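 Single-dose pharmacokinetics of the parent BLI in mice given subcutaneously at 1.2, 12 and 38 mg/kg. The AUC is reported in mg∗h/L and was used to check dose proportionality. The study was run to choose dosing regimens for the murine ascending UTI efficacy model.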
# Escherichia coli [28] = test: (§4) In vivo antibacterial activity against Escherichia coli expressing TEM-1/CTX-M-15 infected in C3H/HeJ mouse assessed as log10 reduction in CFU in kidney administration of compound:ceftibuten 1:1 ratio at 1 to 300 mg/kg, sc every 12 hrs for 3 days starting from 4 days post infection and measured at 7 days post infection (reference value: 6.7 log10CFU); assay type: functional; conditions: dose 1-300 mg/kg; time 3 day
# Klebsiella pneumoniae [29] = test: Antibacterial activity against Klebsiella pneumoniae 845670 expressing KPC assessed as concentration required to restore ceftibuten activity incubated for 16 to 20 hrs in presence of 1 ug/ml ceftibuten by broth microdilution method; assay type: functional; conditions: time 16-20 hrs
# Klebsiella pneumoniae [30] = test: Antibacterial activity against Klebsiella pneumoniae 156309 expressing SHV-11/TEM-1/KPC-2 assessed as concentration required to restore ceftibuten activity incubated for 16 to 20 hrs in presence of 1 ug/ml ceftibuten by broth microdilution method; assay type: functional; conditions: time 16-20 hrs
# Klebsiella pneumoniae [31] = test: Antibacterial activity against Klebsiella pneumoniae expressing SHV-11/TEM-1/KPC-3 assessed as concentration required to restore ceftibuten activity incubated for 16 to 20 hrs in presence of 1 ug/ml ceftibuten by broth microdilution method; assay type: functional; conditions: time 16-20 hrs
# Klebsiella pneumoniae [32] = test: Antibacterial activity against Klebsiella pneumoniae expressing SHV-5/KPC-2/TEM-1 assessed as concentration required to restore ceftibuten activity incubated for 16 to 20 hrs in presence of 1 ug/ml ceftibuten by broth microdilution method; assay type: functional; conditions: time 16-20 hrs
# Escherichia coli [33] = test: Antibacterial activity against Escherichia coli expressing TEM-1/SHV-12 assessed as concentration required to restore ceftibuten activity incubated for 16 to 20 hrs in presence of 1 ug/ml ceftibuten by broth microdilution method; assay type: functional; conditions: time 16-20 hrs
# Escherichia coli [34] = test: as §4, with “urine” for “kidney”; assay type: functional; conditions: dose 1-300 mg/kg; time 3 day
# [35] = AUC in mouse at 38 mg/kg, sc; assay type: ADME, organism-based; parameters: dose 38 mg/kg; conditions: in vivo
# Method in brief: as §3
# Escherichia coli [36] = test: as §4, with “in kidney at 1” for “in kidney administration of compound:ceftibuten 1:1 ratio at 1”, “mg/kg, sc administered every 12” for “mg/kg, sc every 12”; assay type: functional; conditions: dose 1-300 mg/kg; time 3 day
# Escherichia coli [37] = test: (§5) In vivo antibacterial activity against Escherichia coli expressing TEM-1/CTX-M-15 infected in C3H/HeJ mouse assessed as log10 reduction in CFU in bladder at 1 to 300 mg/kg, sc administered every 12 hrs for 3 days starting from 4 days post infection and measured at 7 days post infection (reference value: 5.8 log10CFU); assay type: functional; conditions: dose 1-300 mg/kg; time 3 day
# Escherichia coli [38] = test: as §5, with “urine” for “bladder”, “6.7” for “5.8”; assay type: functional; conditions: dose 1-300 mg/kg; time 3 day
compound,measurement,setting,value
CCC(=O)N[C@H]1Cc2cccc(C(=O)O)c2OB1O [LEDABORBACTAM],Activity,Escherichia coli [1],3.2 log10CFU/ml
same,Activity,Escherichia coli [2],0.016 µg/mL
same,Papp,[3],0.15 10^-6 cm/s
same,Activity,Escherichia coli [4],0.12 µg/mL
same,AUC,[5],7800 ng·h/mL
same,Activity,Escherichia coli [6],0.004 µg/mL
same,Activity,Escherichia coli [7],0.03 µg/mL
same,Activity,Escherichia coli [8],1 µg/mL
same,Activity,Klebsiella pneumoniae [9],0.12 µg/mL
same,Activity,Klebsiella pneumoniae [10],0.016 µg/mL
same,IC50,[11],80 nM
same,Activity,Klebsiella pneumoniae [12],0.06 µg/mL
same,Activity,Klebsiella pneumoniae [13],1 µg/mL
same,Activity,Klebsiella pneumoniae [14],0.016 µg/mL
same,Activity,Klebsiella pneumoniae [15],0.03 µg/mL
same,Activity,Escherichia coli [16],<=0.002 ug ml-1
same,Activity,Klebsiella pneumoniae [17],0.25 µg/mL
same,Activity,Klebsiella pneumoniae [18],0.5 µg/mL
same,Activity,Klebsiella pneumoniae [19],2 µg/mL
same,Activity,Escherichia coli [20],0.5 µg/mL
same,Activity,Klebsiella pneumoniae [21],0.016 µg/mL
same,Activity,Klebsiella pneumoniae [22],1 µg/mL
same,Activity,Escherichia coli [23],0.03 µg/mL
same,Papp,[24],0.11 10^-6 cm/s
same,Activity,Escherichia coli [25],0.5 µg/mL
same,IC50,[26],126 nM
same,AUC,[27],76000 ng·h/mL
same,Activity,Escherichia coli [28],2 log10CFU/ml
same,Activity,Klebsiella pneumoniae [29],<=0.002 ug ml-1
same,Activity,Klebsiella pneumoniae [30],0.5 µg/mL
same,Activity,Klebsiella pneumoniae [31],0.06 µg/mL
same,Activity,Klebsiella pneumoniae [32],<=0.002 ug ml-1
same,Activity,Escherichia coli [33],0.03 µg/mL
same,Activity,Escherichia coli [34],4 log10CFU/ml
same,AUC,[35],250000 ng·h/mL
Nc1nc(/C(=C/CC(=O)O)C(=O)N[C@@H]2C(=O)N3C(C(=O)O)=CCS[C@H]23)cs1 [CEFTIBUTEN],Activity,Escherichia coli [4],128 µg/mL
same,Activity,Escherichia coli [7],128 µg/mL
same,Activity,Escherichia coli [36],2 log10CFU/ml
same,Activity,Klebsiella pneumoniae [10],4 µg/mL
same,Activity,Klebsiella pneumoniae [12],32 µg/mL
same,Activity,Klebsiella pneumoniae [13],256 µg/mL
same,Activity,Escherichia coli [37],2 log10CFU/ml
same,Activity,Escherichia coli [38],2 log10CFU/ml
same,Activity,Escherichia coli [23],256 µg/mL
same,Activity,Escherichia coli [25],8 µg/mL
same,Activity,Klebsiella pneumoniae [30],256 µg/mL
